Hits are enriched below; roughly 2.3% of the tested compounds scored in any of these assays.
Calb FLC: C. albicans growth modulation with fluconazole | C. albicans CaCi-2 (fluconazole-resistant clinical isolate) + fluconazole, Alamar Blue growth, 48 h | growth inhibition, % (concentration not given with the values) | hit rate 0.57% among 300,000;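 active = growth inhibition above about 58% in most replicates, limit read from the data, passing the limit was not always enough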;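 also: all wells also contain fluconazole at 8 µg/ml as a sub-toxic cotreatment; 0% = median of DMSO wells and 100% = median of geldanamycin control wells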
ASAP1 GAP inh: inhibitors of human ASAP1 ArfGAP activity. Q9ULH1. ASAP1-stimulated ARF1 GTP hydrolysis, GDP FP detection. inhibition, % at 16.5 µM. hit rate 0.19% among 360,000. AID 624377; in the data active = inhibition above about 25%;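 also: 0% = vehicle with enzyme and substrate and 100% = no enzyme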
ARFGAP1 inhibitor: rat ARFGAP1 inhibition; Arfgap1-stimulated ARF1 GTP hydrolysis, GDP FP detection; inhibition, % at 16.5 µM; hit rate 0.26% among 360,000;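 active = inhibition above a per-plate limit, mean inhibition of low control wells plus 3 SD, cut at about 25% in these data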;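 also: 0% = DMSO wells with enzyme and 100% = wells lacking Arfgap1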
Target sequence (Q62848 1-136 limits assumed): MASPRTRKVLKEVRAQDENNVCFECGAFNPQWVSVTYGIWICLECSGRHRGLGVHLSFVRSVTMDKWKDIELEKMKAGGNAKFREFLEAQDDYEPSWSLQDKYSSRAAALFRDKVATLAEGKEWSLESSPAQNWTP
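Material: rat Arfgap1 catalytic domain, aa 1-136; also added: human ARF1(Δ1-17)-GTP substrate; compound dosing: one concentration, 16.5 µM, DMSO 1.26%; incubation: GTP hydrolysis reaction 2 h at 25 °C; measured by: Tracer-displacement fluorescence polarization with EDTA stop, 620/688 nm; evaluation: % inhibition from polarization; repeats: one replicate per compound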
HGIII-sPLA2 inh: Inhibits HGIII-sPLA2 liposome hydrolysis, primary screen | Q9NZ20 | QFRET BODIPY PC-A2 liposome hydrolysis, fluorescence | inhibition, % at 12.2 µM | hit rate 0.56% among 370,000 | AID 743126;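 active = inhibition above mean plus 3 SD of compounds lying within the high and low control bounds, cut at about 19% in these data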;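 also: 0% = median of test compound wells and 100% = no enzyme DMSO wells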
SKKanGAS inh: blocks kanamycin growth of S. pyogenes SKKanGAS strain. BacTiter-Glo, 6 h. inhibition, % at 7.5 µM. hit rate 1.3% among 300,000. AID 1662;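 active = mean replicate score, as percent of positive control median, at least 50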;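 also: strain carries kanamycin resistance gene driven by streptokinase promoter and grows in 40 µg/ml kanamycin; loss of luminescence reflects streptokinase promoter inhibition or plain growth inhibition; 0% = median of DMSO wells and 100% = positive control at its reference dose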
ASAP1 inh confirm: confirmation of human ASAP1 inhibitors | ASAP1-stimulated Arf1 GTPase, GDP fluorescence polarization | shares compounds with ASAP1 GAP inh | hit rate 37% among 620 | inhibition, % at 16.5 µM;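 active = mean inhibition over triplicates exceeds the hit threshold derived for the earlier primary screening run, cut at about 25% in these data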
Active calls of the source: *; . = not tested or not shown; ! = not confirmed by another sample.

SMILES	Calb FLC	ASAP1 GAP inh	ARFGAP1 inhibitor	HGIII-sPLA2 inh	SKKanGAS inh	ASAP1 inh confirm
COc1ccc(Br)cc1C(=O)NC(=S)Nc1ccc(CN2CCOCC2)cc1	-3	27*	12	-5	-4	2
O=C1Cc2ccccc2C(=O)N1CCc1ccccc1	-2	33*	13	-1	6	15
CC1CCc2cccc3c2N1c1cc(C#N)c(C#N)cc1O3 (stereo unspecified)	37	27*	1	7	-5	1
COc1ccc(CSc2nnc(SCC(=O)Nc3ccc4c(c3)OCO4)s2)cc1	.	.	.	-22	.	.
CCCCS(=O)(=O)N1CCCc2nc(CC)c(CC)cc21	.	4	0	5	.	.
Cc1noc(C)c1NC(=O)N(C)C[C@@H]1OCc2cn(nn2)CCCC(=O)N([C@@H](C)CO)C[C@H]1C	.	3	-3	7	.	.
CC[C@H](C)Cc1cn([C@@H](CCCCN)C(=O)NCCCCCCCCCCC(=O)N2CCNCC2)nn1	2	7	-1	2	8	.
CCOc1ccc2[nH]c(C(=O)N/N=C/c3ccccc3OC)cc2c1	2	30*	10	-15	3	28*
COC(=O)C1CN(C2CCCC2)CCS(=O)(=O)N1Cc1cn(Cc2ccc(OC)cc2)nn1 (stereo unspecified)	.	.	.	-1	.	.
N=C(N)SCc1ncccc1O	-3	.	.	.	-8	.
O=C(COC(=O)C1CC(=O)N(Cc2ccco2)C1)c1ccc(OC(=O)c2ccco2)cc1 (stereo unspecified)	1	28*	-2	-7	-7	4
CC(C)C[C@@H]1COc2cccc(N3CCSCC3)c2S(=O)(=O)N1C	.	.	.	-1	.	.
Cc1cc(OCC(=O)Nc2ccc(N3CCCC3)cc2)cc(C)c1Cl	10	25*	1	10	6	7
O=c1c(=Nc2ccccc2O)c(=O)c2ccccc12	-23	28*	9	3	1	8
CC1CCc2c(sc(NC(=O)c3ccco3)c2C(=O)O)C1 (stereo unspecified)	11	27*	-2	-4	10	-2
C=CCNC(=S)Nc1ccc2nsnc2c1	2	-8	9	4	-2	.
CCn1c(=O)c(C(C)=O)c(O)c2ccccc21	16	-9	7	-1	0	.
Nc1ccc(Oc2cccc(Oc3ccc(N)cc3)c2)cc1	116*	28*	15	-4	7	16
NC(=S)NN=C1c2cc(OCCN3CCOCC3)ccc2-c2ccc(OCCN3CCOCC3)cc21	5	25*	5	-13	4	22
O=C(Cc1nnc(NC(=O)c2ccccc2)s1)N/N=C/c1cccc(O)c1	-1	5	0	-34	7	.
COc1cccc(NC(=O)C2(C)CCN2Cc2ccc(OC)c3ccccc23)c1 (stereo unspecified)	.	29*	24	-7	.	4
CCOC(=O)C1=C(CSc2nc(-c3ccccc3)ccc2C#N)OC(N)=C(C#N)C1c1ccccc1 (stereo unspecified)	9	27*	5	-31	31	16
O=C(Nc1ccc(OC(F)(F)F)cc1)N1CCN(c2ccnc3cc(Cl)ccc23)CC1	35	25*	11	-2	65*	9
CN1C2=N[C@@H](c3ccc4c(c3)OCO4)CC(=O)N2/C(=C\c2ccccc2)[C@H]1c1ccccc1	.	.	.	-8	.	.
CC(=O)Nc1cc(-c2ccc(N3CCN(C)CC3)cc2)cn2c(-c3ccccc3)cnc12	.	6	6	-15	.	.
SMILES	Calb FLC	ASAP1 GAP inh	ARFGAP1 inhibitor	HGIII-sPLA2 inh	SKKanGAS inh	ASAP1 inh confirm
CCOC(=O)c1c(NC(=O)c2ccc(S(=O)(=O)N(C)CC3CCCO3)cc2)sc2c1CCN(C)C2 (stereo unspecified)	-4	13	4	-12	0	.
COc1cc2c(C#N)c(N3CCCC3)nc(N)c2c(N)n1	4	43*!	-2	5	13	19
O=C(O)c1ccccc1-c1ccccc1C(=O)Nc1ccc(F)cc1	-5	11	1	-3	4	.
Cc1cc(N2CCN(C(=O)OC(C)(C)C)C[C@H]2C)ccc1Br	.	-5	-1	11	.	.
NS(=O)(=O)c1ccc(NC(=O)CN2CCN(S(=O)(=O)/C=C/c3ccccc3)CC2)cc1	-2	30*	9	-4	-3	4
CCn1c(CNC(=O)c2cccs2)nnc1SCC(=O)Nc1cc(Cl)ccc1C	15	-1	-1	-7	1	.
C=CCN=C1NC(c2ccc(F)cc2)C(C(=O)OC)=C(C)N1Cc1ccccc1C(F)(F)F (stereo unspecified)	.	25*	9	0	.	-2
Cc1cc(NC2=CC(=O)C(=O)c3ccccc32)no1	.	29*	1	-1	.	10
